Test results from ChEMBL document CHEMBL4428108, “Carbohydrate-based peptidomimetics targeting neuropilin-1: Synthesis, molecular docking study and in vitro biological activities” (Bioorg Med Chem, 2016).
Activity calls are given as the source filed them. The rule behind the calls is not given here. Peptide text beside a SMILES is read from it.

Experiments:
Neuropilin-1 [1] = biological target: T1, Neuropilin-1 (Homo sapiens, UniProt O14786); test: Inhibition of biotinylated VEGF-A165 binding to recombinant NRP1 (unknown origin) at 100 uM measured after 2 hrs by competition binding assay relative to VEGF-A165
Summary of the method: (§1)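 Competition ELISA. Wells coated overnight at room temperature with recombinant chimeric NRP-1 or KDR in PBS, then blocked with 0.5% BSA/PBS for 1 h at 37 °C. Biotinylated VEGF-A165 (5 ng/mL, heparin-containing blocking buffer) incubated 2 h at room temperature with or without compound; unlabelled VEGF-A165 as positive control. Bound tracer detected with streptavidin-HRP, read at 450 nm. Three independent experiments, triplicates.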

Neuropilin-1 [2] = biological target: T1, Neuropilin-1; test: Inhibition of biotinylated VEGF-A165 binding to recombinant NRP1 (unknown origin) measured after 2 hrs by competition binding assay; summary of the method: as §1
Neuropilin-1 [3] = biological target: T1, Neuropilin-1; test: Binding affinity to NRP1 in HUVEC assessed as ratio of phosphorylated ERK to total ERK at 50 uM by Western blot analysis; format: cell-based
Summary of the method: (§2)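 HUVECs exposed to 50 µM compound; tuftsin as reference. Lysate protein (40 µg) resolved by SDS-PAGE and blotted to PVDF. Probed overnight at 4 °C for pAKT (Ser473), total AKT, pERK1/2 (Thr202/Tyr204) and total ERK1/2. ECL detection and densitometry. Phospho/total band ratio normalized to non-treated cells.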

Neuropilin-1 [4] = biological target: T1, Neuropilin-1; test: Binding affinity to NRP1 in HUVEC assessed as increase in AKT phosphorylation at 50 uM by Western blot analysis; format: cell-based; summary of the method: as §2

T1 sequence (O14786 whole entry): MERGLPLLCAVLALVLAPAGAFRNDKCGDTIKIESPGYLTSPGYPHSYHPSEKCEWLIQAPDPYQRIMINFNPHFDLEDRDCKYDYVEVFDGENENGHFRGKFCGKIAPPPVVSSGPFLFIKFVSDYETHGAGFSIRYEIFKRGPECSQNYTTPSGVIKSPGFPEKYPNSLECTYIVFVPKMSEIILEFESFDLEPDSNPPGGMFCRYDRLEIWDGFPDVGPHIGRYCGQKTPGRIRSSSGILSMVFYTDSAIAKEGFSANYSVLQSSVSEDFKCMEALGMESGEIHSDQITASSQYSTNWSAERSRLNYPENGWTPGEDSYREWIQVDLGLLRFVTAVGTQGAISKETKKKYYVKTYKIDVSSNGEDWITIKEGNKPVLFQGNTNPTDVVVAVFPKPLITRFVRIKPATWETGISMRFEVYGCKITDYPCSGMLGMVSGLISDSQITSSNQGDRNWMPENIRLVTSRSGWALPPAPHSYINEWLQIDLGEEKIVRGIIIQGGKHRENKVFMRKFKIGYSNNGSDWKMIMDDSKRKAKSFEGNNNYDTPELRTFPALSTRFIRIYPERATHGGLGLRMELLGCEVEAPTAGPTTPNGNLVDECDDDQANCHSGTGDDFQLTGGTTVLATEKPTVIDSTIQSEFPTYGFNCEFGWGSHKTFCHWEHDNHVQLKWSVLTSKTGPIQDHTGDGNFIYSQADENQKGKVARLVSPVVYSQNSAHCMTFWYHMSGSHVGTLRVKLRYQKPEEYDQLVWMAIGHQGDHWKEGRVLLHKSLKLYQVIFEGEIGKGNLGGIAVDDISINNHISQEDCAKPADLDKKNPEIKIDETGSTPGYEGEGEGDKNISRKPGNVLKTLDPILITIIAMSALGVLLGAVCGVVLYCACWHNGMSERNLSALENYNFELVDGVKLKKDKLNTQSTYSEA

`CC1(C)O[C@@H]2[C@H](O1)[C@H](Cn1cc(CCNC(=N)N)nn1)O[C@@H]2CC(=O)NCCc1c[nH]c2ccccc12` showed an inhibition (Neuropilin-1 [1]) of 5%.
`CC1(C)O[C@@H]2[C@H](O1)[C@H](Cn1cc(CCCNC(=N)N)nn1)O[C@@H]2CC(=O)NCCc1c[nH]c2ccccc12` showed an inhibition (Neuropilin-1 [1]) of 18%.
`N=C(N)NCCc1cn(C[C@@H]2O[C@H](CC(=O)NCCc3c[nH]c4ccccc34)[C@H](O)[C@@H]2O)nn1` was tested, and the inhibition (Neuropilin-1 [1]) was 37%.
`CC1(C)O[C@@H]2[C@H](O1)[C@H](CN(CCCNC(=N)N)C(=N)N)O[C@@H]2CC(=O)NCCc1c[nH]c2ccccc12` gave an inhibition (Neuropilin-1 [1]) of 5%.
`CC1(C)O[C@@H]2[C@H](O1)[C@H](CN(CCCCCNC(=N)N)C(=N)N)O[C@@H]2CC(=O)NCCc1c[nH]c2ccccc12` showed an IC50 (Neuropilin-1 [2]) of 120 µM and an inhibition (Neuropilin-1 [1]) of 52%.
For `CC1(C)O[C@@H]2[C@H](O1)[C@@H](CN(CCNC(=N)N)C(=N)N)O[C@@H]2CC(=O)NCCc1c[nH]c2ccccc12`, the inhibition (Neuropilin-1 [1]) was 26%.
`N=C(N)NCCCc1cn(C[C@@H]2O[C@H](CC(=O)NCCc3c[nH]c4ccccc34)[C@H](O)[C@@H]2O)nn1` was tested, and the inhibition (Neuropilin-1 [1]) was 4%.
With `C[C@@H](O)[C@H](N)C(=O)N[C@@H](CCCCN)C(=O)N1CCC[C@H]1C(=O)N[C@@H](CCCNC(=N)N)C(=O)O` (H-TKPR-OH) the Ratio (Neuropilin-1 [3]) was 0.88, the Activity (Neuropilin-1 [4]) was “Active” and the IC50 (Neuropilin-1 [2]) was 25 µM.
With `CC1(C)O[C@@H]2[C@H](O1)[C@H](CN(CCCCNC(=N)N)C(=N)N)O[C@@H]2CC(=O)NCCc1c[nH]c2ccccc12` the inhibition (Neuropilin-1 [1]) was 39%.
